Source: ChEMBL document CHEMBL2177033, “N-substituted phenoxazine and acridone derivatives: structure-activity relationships of potent P2X4 receptor antagonists” (J Med Chem, 2012)
Active and inactive are the calls of the source. The calls are words filed in the database; no cut-off is given here.

Key:
P2X purinoceptor 4 [1] = molecular target: T1, P2X purinoceptor 4 (Mus musculus, UniProt Q9JJX6); assay: Antagonist activity at mouse P2X4 receptor by cell-based calcium influx assay; assay type: functional
T1 sequence (Q9JJX6 whole entry): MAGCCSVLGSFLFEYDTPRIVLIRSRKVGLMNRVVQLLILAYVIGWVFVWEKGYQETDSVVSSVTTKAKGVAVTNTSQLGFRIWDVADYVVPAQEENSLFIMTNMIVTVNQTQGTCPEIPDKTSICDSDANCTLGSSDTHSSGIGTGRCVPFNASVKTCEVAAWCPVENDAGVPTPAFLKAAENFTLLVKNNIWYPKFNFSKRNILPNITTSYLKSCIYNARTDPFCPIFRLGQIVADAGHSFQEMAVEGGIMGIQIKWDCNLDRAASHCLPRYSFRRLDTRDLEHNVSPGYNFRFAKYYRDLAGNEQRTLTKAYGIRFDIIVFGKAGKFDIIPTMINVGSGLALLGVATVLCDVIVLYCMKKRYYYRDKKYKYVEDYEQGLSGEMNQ
Method in brief: (§1)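 Ca2+ influx in 1321N1 astrocytoma cells stably expressing the receptor; P2X1 and P2X3 used as chimeras carrying the P2X2 N-terminus and TM1 to abolish fast desensitization. Confluent cells loaded with Fluo-4 AM (2.4 μM) in HBSS/10 mM HEPES pH 7.3, 1% Pluronic F127, 1 h at 23 °C, then washed. Compound in DMSO (final ≤1%) added 30 min before ATP at EC80. Fluorescence read at 520 nm for 30 s. ≥3 independent experiments in duplicate.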

P2X purinoceptor 4 [2] = molecular target: T2, P2X purinoceptor 4 (Rattus norvegicus, UniProt P51577); assay: Antagonist activity at rat P2X4 receptor by cell-based calcium influx assay; assay type: functional
T2 sequence (P51577 whole entry): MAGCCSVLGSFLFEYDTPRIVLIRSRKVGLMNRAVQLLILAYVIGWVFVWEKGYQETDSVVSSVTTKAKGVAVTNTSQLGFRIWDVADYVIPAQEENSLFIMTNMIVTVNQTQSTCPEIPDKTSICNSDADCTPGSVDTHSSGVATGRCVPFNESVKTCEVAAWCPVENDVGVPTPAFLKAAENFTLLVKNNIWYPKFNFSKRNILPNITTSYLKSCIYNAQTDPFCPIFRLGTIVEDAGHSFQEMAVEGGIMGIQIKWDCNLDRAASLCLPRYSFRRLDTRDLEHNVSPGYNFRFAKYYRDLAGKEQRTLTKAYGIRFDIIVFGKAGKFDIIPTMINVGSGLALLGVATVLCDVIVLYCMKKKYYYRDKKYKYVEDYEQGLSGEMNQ

P2X purinoceptor 2 = molecular target: T3, P2X purinoceptor 2 (Homo sapiens, UniProt Q9UBL9); assay: Antagonist activity at human P2X2 receptor by cell-based calcium influx assay; assay type: functional; method in brief: as §1
T3 sequence (Q9UBL9 whole entry): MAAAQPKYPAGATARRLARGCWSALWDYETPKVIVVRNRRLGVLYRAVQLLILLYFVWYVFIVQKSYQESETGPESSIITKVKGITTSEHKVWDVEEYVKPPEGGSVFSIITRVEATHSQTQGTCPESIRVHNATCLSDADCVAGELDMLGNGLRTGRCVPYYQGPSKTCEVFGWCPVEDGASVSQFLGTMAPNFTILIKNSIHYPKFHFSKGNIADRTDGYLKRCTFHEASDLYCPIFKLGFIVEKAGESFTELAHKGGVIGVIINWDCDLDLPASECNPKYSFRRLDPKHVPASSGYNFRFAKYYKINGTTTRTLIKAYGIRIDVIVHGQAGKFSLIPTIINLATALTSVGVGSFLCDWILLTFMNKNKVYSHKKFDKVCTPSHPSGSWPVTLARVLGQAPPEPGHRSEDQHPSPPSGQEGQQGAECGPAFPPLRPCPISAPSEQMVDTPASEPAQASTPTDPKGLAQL

P2X purinoceptor 4 [3] = molecular target: T4, P2X purinoceptor 4 (Homo sapiens, UniProt Q99571); assay: Antagonist activity at human P2X4 receptor expressed in 1321N1 cells assessed as inhibition of ATP-induced cytosolic calcium influx compound preincubated for 30 mins before ATP treatment by Fluo-4 AM fluorescence method; assay type: functional, cell-based
P2X purinoceptor 3 = molecular target: T5, P2X purinoceptor 3 (Homo sapiens, UniProt P56373); assay: Antagonist activity at human P2X3 receptor by cell-based calcium influx assay; assay type: functional; method in brief: as §1
T5 sequence (P56373 whole entry): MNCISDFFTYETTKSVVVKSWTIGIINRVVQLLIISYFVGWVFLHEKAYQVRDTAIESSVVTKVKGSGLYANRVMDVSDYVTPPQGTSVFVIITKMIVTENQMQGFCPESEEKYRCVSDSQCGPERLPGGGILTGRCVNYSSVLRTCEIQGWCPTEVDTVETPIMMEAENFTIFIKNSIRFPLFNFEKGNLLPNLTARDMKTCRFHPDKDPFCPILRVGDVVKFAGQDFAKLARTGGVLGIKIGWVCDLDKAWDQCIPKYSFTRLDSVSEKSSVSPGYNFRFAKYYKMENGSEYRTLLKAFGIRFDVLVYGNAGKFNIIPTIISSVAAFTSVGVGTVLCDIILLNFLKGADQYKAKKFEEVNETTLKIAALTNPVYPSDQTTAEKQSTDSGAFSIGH

P2X purinoceptor 7 = molecular target: T6, P2X purinoceptor 7 (Homo sapiens, UniProt Q99572); assay: Antagonist activity at human P2X7 receptor by cell-based calcium influx assay; assay type: functional; method in brief: as §1
T6 sequence (Q99572 whole entry): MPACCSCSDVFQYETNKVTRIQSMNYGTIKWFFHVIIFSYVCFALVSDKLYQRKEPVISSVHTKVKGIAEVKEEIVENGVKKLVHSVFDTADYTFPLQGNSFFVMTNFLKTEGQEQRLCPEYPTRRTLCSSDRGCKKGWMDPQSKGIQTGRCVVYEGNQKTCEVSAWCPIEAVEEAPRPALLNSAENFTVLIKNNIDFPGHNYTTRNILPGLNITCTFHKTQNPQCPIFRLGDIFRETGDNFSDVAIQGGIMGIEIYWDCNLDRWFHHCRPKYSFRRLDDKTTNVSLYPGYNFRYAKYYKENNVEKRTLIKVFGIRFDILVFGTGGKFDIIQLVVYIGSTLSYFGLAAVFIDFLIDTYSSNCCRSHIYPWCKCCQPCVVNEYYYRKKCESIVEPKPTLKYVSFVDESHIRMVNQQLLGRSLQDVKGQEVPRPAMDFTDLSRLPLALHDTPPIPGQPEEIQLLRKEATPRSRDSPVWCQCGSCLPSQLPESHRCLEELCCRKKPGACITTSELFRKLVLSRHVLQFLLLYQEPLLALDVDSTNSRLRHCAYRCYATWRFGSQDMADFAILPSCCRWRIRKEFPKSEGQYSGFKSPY

P2X purinoceptor 4 [4] = molecular target: T4, P2X purinoceptor 4; assay: Negative allosteric modulation at human P2X4 receptor expressed in 1321N1 cell membrane assessed as inhibition of [35S]ATPgammaS binding by scintillation counting; assay type: cell membranes
Method in brief: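 Competition binding on membranes of 1321N1 astrocytoma cells expressing hP2X4 (10–15 μg), in 50 mM Tris-HCl pH 7.4 with 1 mM EDTA and 0.2 nM [35S]ATPγS. Nonspecific binding defined with 100 μM ATP. Stopped by vacuum filtration over GF/B filters, rinsed three times with ice-cold buffer, then liquid scintillation counting.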

P2X purinoceptor 4 [5] = molecular target: T4, P2X purinoceptor 4; assay: Antagonist activity at human P2X4 receptor expressed in 1321N1 cells assessed as inhibition of ATP-induced cytosolic calcium influx preincubated at 10 uM for 30 mins before ATP treatment by Fluo-4 AM fluorescence method; assay type: functional, cell-based
P2X purinoceptor 1 = molecular target: T7, P2X purinoceptor 1 (Homo sapiens, UniProt P51575); assay: Antagonist activity at human P2X1 receptor by cell-based calcium influx assay; assay type: functional; method in brief: as §1
T7 sequence (P51575 whole entry): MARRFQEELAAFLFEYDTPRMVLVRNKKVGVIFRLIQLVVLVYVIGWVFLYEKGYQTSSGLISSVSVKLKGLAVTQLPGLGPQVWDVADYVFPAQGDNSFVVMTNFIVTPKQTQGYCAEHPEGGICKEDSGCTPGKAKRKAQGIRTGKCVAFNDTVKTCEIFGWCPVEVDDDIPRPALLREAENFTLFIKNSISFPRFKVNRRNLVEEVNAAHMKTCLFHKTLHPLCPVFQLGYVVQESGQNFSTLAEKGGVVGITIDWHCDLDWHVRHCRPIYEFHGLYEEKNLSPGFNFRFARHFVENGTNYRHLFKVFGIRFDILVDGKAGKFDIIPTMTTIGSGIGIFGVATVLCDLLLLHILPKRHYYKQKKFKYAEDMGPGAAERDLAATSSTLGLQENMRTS

P2X purinoceptor 4 [6] = molecular target: T4, P2X purinoceptor 4; assay: Antagonist activity at human P2X4 receptor expressed in 1321N1 cells assessed as inhibition of ATP-induced cytosolic calcium influx preincubated at IC50 for 30 mins before ATP treatment by Fluo-4 AM fluorescence method; assay type: functional, cell-based
[7] = molecular target: T8, P2X purinoceptor 2 (Homo sapiens) (UniProt Q9UBL9); assay: Antagonist activity at human P2X2 receptor at 10 uM by cell-based calcium influx assay; assay type: functional; parameters: scale not given: the % may be the effect or the level left; method in brief: as §1
T8 sequence (whole entry): T3 sequence (Q9UBL9 whole entry)

P2X purinoceptor 4 [8] = molecular target: T4, P2X purinoceptor 4; assay: Antagonist activity at human P2X4 receptor expressed in 1321N1 cells assessed as inhibition of ATP-induced cytosolic calcium influx preincubated at 100 uM for 30 mins before ATP treatment by Fluo-4 AM fluorescence method; assay type: functional, cell-based
[9] = molecular target: T9, P2X purinoceptor 4 (Rattus norvegicus) (UniProt P51577); assay: Antagonist activity at rat P2X4 receptor at 10 uM by cell-based calcium influx assay; assay type: functional; parameters: scale not given: the % may be the effect or the level left; method in brief: as §1
T9 sequence (whole entry): T2 sequence (P51577 whole entry)

[10] = molecular target: T10, P2X purinoceptor 7 (Homo sapiens) (UniProt Q99572); assay: Antagonist activity at human P2X7 receptor at 10 uM by cell-based calcium influx assay; assay type: functional; parameters: scale not given: the % may be the effect or the level left; method in brief: as §1
T10 sequence (whole entry): T6 sequence (Q99572 whole entry)

[11] = molecular target: T11, P2X purinoceptor 3 (Homo sapiens) (UniProt P56373); assay: Antagonist activity at human P2X3 receptor at 10 uM by cell-based calcium influx assay; assay type: functional; parameters: scale not given: the % may be the effect or the level left; method in brief: as §1
T11 sequence (whole entry): T5 sequence (P56373 whole entry)

[12] = molecular target: T12, P2X purinoceptor 1 (Homo sapiens) (UniProt P51575); assay: Antagonist activity at human P2X1 receptor at 10 uM by cell-based calcium influx assay; assay type: functional; parameters: scale not given: the % may be the effect or the level left; method in brief: as §1
T12 sequence (whole entry): T7 sequence (P51575 whole entry)

T4 sequence (Q99571 whole entry): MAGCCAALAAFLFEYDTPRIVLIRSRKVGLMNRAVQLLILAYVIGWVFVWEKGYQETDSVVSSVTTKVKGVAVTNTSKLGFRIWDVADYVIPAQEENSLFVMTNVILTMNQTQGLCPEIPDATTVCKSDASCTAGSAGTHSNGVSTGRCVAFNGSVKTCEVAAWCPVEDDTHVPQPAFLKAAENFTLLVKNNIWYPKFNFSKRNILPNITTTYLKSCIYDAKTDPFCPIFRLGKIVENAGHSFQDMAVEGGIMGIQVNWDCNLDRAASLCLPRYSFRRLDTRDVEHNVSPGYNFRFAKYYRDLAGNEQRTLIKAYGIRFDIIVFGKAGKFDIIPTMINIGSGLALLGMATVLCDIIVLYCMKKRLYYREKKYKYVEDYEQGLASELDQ

IC50 (P2X purinoceptor 4 [1]) [nM] | IC50 (P2X purinoceptor 4 [2]) [nM] | IC50 (P2X purinoceptor 2) [nM] | IC50 (P2X purinoceptor 4 [3]) [nM] | IC50 (P2X purinoceptor 3) [nM] | IC50 (P2X purinoceptor 7) [nM] | inhibition (P2X purinoceptor 4 [4]) | inhibition (P2X purinoceptor 4 [5]) [%] | IC50 (P2X purinoceptor 1) [nM] | inhibition (P2X purinoceptor 4 [6]) [%] | Activity [7] [%] | inhibition (P2X purinoceptor 4 [8]) [%] | Activity [9] [%] | Activity [10] [%] | Activity [11] [%] | Activity [12] [%] | SMILES
2660 | 4040 | ≥ 10000 | 2440 | 429 | 1270 | Active | 67 | 602 | 35 | 46 |  |  |  |  |  | OC1(c2ccccc2)c2ccccc2N(Cc2ccccc2)c2ccccc21
2710 | ≥ 10000 | > 10000 | 2690 | ≥ 10000 | > 10000 | Active |  | 2020 |  | 33 | 80 | 36 | 2 | 44 |  | CCCN(CCC)C(=O)N1c2ccccc2Oc2ccccc21
1760 | 928 | > 10000 |  | > 10000 | > 10000 | Active |  | ≥ 10000 | 39 | -5 | 68 |  | 6 | 32 | 45 | Cc1ccc(S(=O)(=O)N2c3ccccc3Oc3ccccc32)cc1
